# Screens as filed in PubChem BioAssay.
# An excerpt weighted towards active compounds, which were near 1.7% of everything screened.
# Rpn11 block: blocks the human proteasome subunit Rpn11. calls only at 20 µM. 360,000 compounds, 0.59% hits. AID 588493. human 26S proteasome, Ub4-pepOG fluorescence polarization; 20S core pre-blocked with epoxomicin;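 active = inhibition at 20 µM, scaled to each plate's controls, above about 33%, limit read from the data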
# Target sequence (O00487 whole entry, looked up): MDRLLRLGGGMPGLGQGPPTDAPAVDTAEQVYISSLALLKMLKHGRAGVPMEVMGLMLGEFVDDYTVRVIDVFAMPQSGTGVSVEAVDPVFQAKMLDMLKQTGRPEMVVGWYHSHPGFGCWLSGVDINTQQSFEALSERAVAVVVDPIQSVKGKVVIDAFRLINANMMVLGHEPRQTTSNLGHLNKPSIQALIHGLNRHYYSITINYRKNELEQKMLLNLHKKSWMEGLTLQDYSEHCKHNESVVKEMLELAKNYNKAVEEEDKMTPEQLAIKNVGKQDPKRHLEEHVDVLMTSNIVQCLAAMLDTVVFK
# CSN deneddyl inh: blocks human CSN-mediated cullin deneddylation; Q92905; Purified CSN, SCF-Nedd8-OG deneddylation, fluorescence polarization; AID 651999; 360,000 compounds, 0.38% hits; inhibition, % at 12.5 µM;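 active = pattern-corrected inhibition above about 35%, with an unprinted fluorescence ratio check between 0.5 and 1.5, limit read from the data, passing the limit was not always enough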;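 also: 0% = enzyme with substrate and 100% = substrate without enzyme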
# Target sequence (Q92905 whole entry, looked up, one chain of several): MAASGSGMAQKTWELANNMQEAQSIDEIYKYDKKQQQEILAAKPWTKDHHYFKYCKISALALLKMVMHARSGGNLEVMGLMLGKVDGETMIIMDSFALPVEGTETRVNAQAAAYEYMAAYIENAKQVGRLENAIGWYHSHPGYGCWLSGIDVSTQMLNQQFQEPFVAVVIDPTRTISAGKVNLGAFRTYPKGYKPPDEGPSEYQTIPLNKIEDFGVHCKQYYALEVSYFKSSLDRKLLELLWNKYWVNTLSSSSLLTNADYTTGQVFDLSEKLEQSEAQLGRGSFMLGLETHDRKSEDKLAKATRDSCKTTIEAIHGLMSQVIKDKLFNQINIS
#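 Material: human Csn5 produced in HEK293T cells; Input: enzyme 0.24 nM; Reagent: SCFSkp2-Nedd8OG substrate at 10 nM final; Dosing: 12.5 µM compound; Incubation: 90 min reaction at room temperature; Detection: fluorescence polarization of the substrate; Evaluation: % inhibition of substrate cleavage by Csn5; Control set: substrate-only high control, full reaction low control.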
# IDE cell activ: activators of human insulin-degrading enzyme in cells | HEK cells, FAbeta-B cleavage, fluorescence polarization; 0% vehicle, 100% cell-free pure enzyme wells | activation, % at 5.96 µM | 340,000 compounds, 0.073% hits | P14735;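 active = activation above the mean of all tested compounds plus 3 SD, set per screening campaign, cut at about 17% in these data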
# IDE inh: inhibits human insulin-degrading enzyme in HEK cells | P14735 | FAbetaB cleavage, fluorescence polarization | inhibition, % at 5.59 µM | 320,000 compounds, 0.41% hits | AID 434962;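 active = percent inhibition above the average of all tested compounds plus 3 SD, set per screening campaign, cut at about 16% in these data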;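 also: IDE supplied by intact live HEK cells; FP after avidin binding of uncleaved biotin substrate so inhibition keeps polarization high; 0% = DMSO wells and 100% = 60 µM reference IDE inhibitor Ii1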
# TPT1 inh: inhibitors of Candida albicans tRNA 2'-phosphotransferase TPT1 | inhibition, % at 5 µM | recombinant caTPT1, FP RNA substrate dephosphorylation | AID 1962 | 300,000 compounds, 0.81% hits;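 active = inhibition above the mean of all tested compounds plus 3 SD, set per screening campaign, cut at about 24% in these data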;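 also: plate controls were DMSO alone for no effect and ferristatin control at 100 nM for full effect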
# HNF4A DNA FP: change in binding of human HNF4 alpha to DNA. P41235. HNF4a-FITC DNA binding, fluorescence polarization, 1 h. activity change, % at 10 µM. 360,000 compounds, 0.3% hits; in the data active = activity change above about 30%, passing the limit was not always enough
# CSN5 deneddyl: Csn5 (human) deneddylation inhibition, single-concentration validation | shares compounds with CSN deneddyl inh | Csn5 deneddylation of SCF-Nedd8OG, fluorescence polarization, 90 min | inhibition, % at 16.6 µM | 540 compounds, 62% hits | AID 720654; in the data active = inhibition above about 50%;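 also: 0% = DMSO with enzyme and 100% = no enzyme wells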
# MMP2 cntr CSN: counter-screen for CSN deneddylation inhibitors: human MMP-2 inhibition; shares compounds with CSN deneddyl inh; recombinant MMP-2, FRET substrate fluorescence, 60 min; inhibition, % at 16.6 µM; 540 compounds, 33% hits; AID 720655;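 active = corrected plate-normalized z-score of 5 or more, or -5 or less, or inhibition of 15% or more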;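 also: plate controls were DMSO wells with enzyme for no effect and buffer wells lacking MMP-2 for full effect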
# Thrombin counter: counter-screen for CSN deneddylation inhibitors: bovine thrombin inhibition | shares compounds with CSN deneddyl inh | bovine thrombin cleavage of Ub4-pepOG, fluorescence polarization | inhibition, % at 16.6 µM | 540 compounds, 49% hits;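 active = inhibition at or above a set limit, with a fluorescence interference ratio between 0.5 and a set maximum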
# An asterisk follows results filed as active; i = inactive; · = no result given; + = active, no number; ! = repeats disagree.
SMILES,Rpn11 block,CSN deneddyl inh,IDE cell activ,IDE inh,TPT1 inh,HNF4A DNA FP,CSN5 deneddyl,MMP2 cntr CSN,Thrombin counter
CCC(=O)Nc1ccc(C(=O)COC(=O)c2nc3nccc(C)n3n2)cc1,i,43.7*,6.6,5.2,·,-43.1,·,14.7,9.7
CCOc1ccc(/C=C/C(O)=C2/C(=O)N(C)C3(C)CC2c2ccccc2O3)cc1OC (configuration not stated),i,5.3,-4.1,-2.9,2.7,-1.4,·,·,·
CC(=O)Nc1ccc(CN2CCCC(CO)(Cc3cccc(Cl)c3)C2)cc1 (configuration not stated),i,2.2,4.3,-2.4,0.9,3.0,·,·,·
COc1cccc(/C=N/Nc2nnc(C)n2N)c1O,i,53.8*,4.8,-2.4,-0.7,-0.9,107.0*,7.8,-6.7
CN(C)S(=O)(=O)c1ccc(C(=O)NCc2cccs2)cc1,i,-6.5,8.0,2.0,11.1,-0.7,·,·,·
CC1C=CC=CC=CC=CC=CC=CC=CC(OC2OC(C)C(O)C(N)C2O)CC2OC(O)(CC(O)CC(O)C(O)CCC(O)CC(O)CC(=O)OC(C)C(C)C1O)CC(O)C2C(=O)O (configuration not stated),+,39.3*,6.8,·,·,-11.5,78.1*,-0.7,15.0*
O=C1C(=O)c2ccc(-c3ccccc3)cc2-c2ccccc21,i,56.9*,-3.6,2.3,2.1,1.3,49.7,6.6,-16.6
COCCn1c(-c2ccco2)nc2nc3ccccc3nc21,i,19.3,0.6,9.1,4.1,-0.9,·,·,·
O=C(Nc1ccc(Oc2ccccc2)cc1)C1CCCN(c2ncccn2)C1 (configuration not stated),i,0.5,-9.1,1.8,-4.0,0.2,·,·,·
O=c1[nH]c(Nc2ccccc2)cc2cc(Br)ccc12,i,48.5*,3.9,2.1,10.1,0.8,60.9*,3.4,-43.5
COc1ccc(CNC(=O)c2ccc(CS(=O)Cc3cccc(Cl)c3)o2)cc1 (configuration not stated),i,0.1,2.7,-1.1,-2.2,1.3,·,·,·
O=C(CSc1nc(-c2ccccc2)nc2c1Cc1ccccc1O2)Nc1ccc(C(=O)O)cc1,+,48.1*,3.0,·,·,-62.9,60.0*,20.3*,10.0
O=C(O)c1cc(-c2ccco2)nc2ccc(Br)cc12,+!,41.8*!,3.2,-2.4,-11.7,-38.9,80.8*,7.3,-5.6
O=C1SC(SCc2ccccc2)=N/C1=C\c1ccco1,i,15.8,-10.3,1.0,2.5,-4.5,·,·,·
Cc1cccc(C)c1NC(=O)CN(C)C(=O)CCc1nc2sc3c(c2c(=O)[nH]1)CCCC3,i,13.4,4.3,4.1,·,0.1,·,·,·
COc1ccc(C(=O)O/N=C2\CCCc3nonc32)cc1,i,-10.4,3.7,5.3,-0.2,1.8,·,·,·
Cc1nnc(N/N=C/c2ccccc2F)n1N,i,0.0,5.3,2.6,-2.1,-0.3,·,·,·
O=C(Cc1ccccc1)NCC(=O)OCC(=O)c1ccc(Cl)cc1,i,-0.1,0.3,5.4,-2.1,-0.3,·,·,·
COc1ccc(C(=O)N2CCN(C(=O)C3COc4ccccc4O3)CC2)cc1 (configuration not stated),i,-1.4,-7.0,7.7,-2.3,-0.7,·,·,·
CC(C)CC(=NNC(=O)c1ccncc1)c1cc(Cl)ccc1O,·,62.8*,-59.1,·,·,97.7,71.4*,-51.4*,46.4*
COc1ccccc1Cc1c(C2CCCCC2)nc2ccc(C)cn12,i,10.4,·,·,·,2.6,·,·,·
O=C1/C(=C\c2cc(Br)cc(Br)c2O)SC(=S)N1Cc1ccccc1,i,45.7*,-6.1,4.4,21.6,17.5,97.3*,6.7,13.1
COc1ccccc1Nc1cc2cc(Br)ccc2c(=O)[nH]1,i,53.0*,2.2,-5.4,8.1,3.7,70.0*,9.9,-24.7
CCCCn1c(Nc2ccccc2)nc2ccccc21,i,-1.9,4.1,-8.1,-3.4,0.8,·,·,·
COc1ccccc1N(CC(=O)NCc1ccco1)S(=O)(=O)c1ccc(C)cc1,i,43.8*,-1.9,1.6,-1.4,-25.4,61.6*,27.9*,6.3
SMILES,Rpn11 block,CSN deneddyl inh,IDE cell activ,IDE inh,TPT1 inh,HNF4A DNA FP,CSN5 deneddyl,MMP2 cntr CSN,Thrombin counter
CC(=O)NCCOC(=O)Nc1sc(=S)n(C)c1C,i,2.8,-1.5,4.8,-2.4,-2.5,·,·,·
O=C(C1=C(O)C(=O)N(c2nc3ccc(Cl)cc3s2)C1c1ccco1)c1ccco1 (configuration not stated),·,44.1*,-6.5,-3.4,·,-23.2,53.2*,12.5,15.1*
Cc1nc2ccc(N=NC3=C(O)CC(C)(C)CC3=O)cc2s1,i,-3.0,3.0,2.3,4.1,3.8,·,·,·
Cc1cc(/C=C2\SC(=S)N(Cc3ccco3)C2=O)c(C)n1-c1cccnc1,·,79.4*,-16.4,·,·,119.6,·,-7.3,-50.4
O=C(O)CN1C(=O)/C(=C\c2cc(Br)ccc2OCc2ccccc2Cl)SC1=S,i,37.8*,-0.1,1.8,2.5,-1.5,25.8,7.8,1.7
COC(=O)c1cc(C)nc2c1C(=O)C(=O)C=C2N1CCOCC1,i,45.2*,3.0,-1.1,-1.8,2.6,27.9,1.8,-36.1
CCCC(C)NC(=O)CN(c1ccc2c(c1)OCCO2)S(=O)(=O)c1ccccc1 (configuration not stated),i,-1.8,-1.9,2.0,3.2,3.9,·,·,·
O=C(NCc1ccco1)C1CCCN(c2ncnc3c2nc2n3CCCCC2)C1 (configuration not stated),i,1.4,6.2,1.5,0.5,-0.8,·,·,·
CCOC(=O)/C(=C/c1ccc(N2CCC(c3ccccc3)=N2)cc1)C(C)=O,·,39.6*,-17.9,·,·,29.2,189.3*,-71.1*,-31.7
Cc1cccc(N2CCN(S(=O)(=O)c3ccc4c(c3)OCCO4)CC2)c1C,i,1.4,-5.2,3.8,-1.6,2.1,·,·,·
Nc1ccc2c(c1)C(=O)C(=O)c1ccccc1-2,i,50.8*,-1.2,-3.9,3.5,1.9,·,5.5,-26.3
COc1ccc(NC(=S)Nc2ccc3nsnc3c2)cc1,i,49.2*,4.4,-1.5,-9.7,-4.0,94.0*,29.8*,-28.4
